Data reported in ChEMBL document CHEMBL2040797, “Synthesis of benzimidazoles bearing oxadiazole nucleus as anticancer agents” (2012).

Tests used:
Format in all cases: functional
HCC 2998 [1] = test: Growth inhibition of human HCC2998 cells at 10 uM after 48 hrs by sulforhodamine B assay; settings: HCC 2998, 48 h, read-out: GI
In short: (§1)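 NCI one-dose primary screen at 10 (printed mM) across the 60-line panel. Cells in RPMI 1640 with 5% FBS and 2 mM L-glutamine, plated at 5000–40,000 cells/well and incubated 24 h before dosing. Exposure 48 h at 37 °C, 5% CO2. Adherent cells were fixed with cold TCA, suspension cells fixed after settling. SRB stain, absorbance 515 nm. Reported as percent growth of treated cells relative to control.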

BT-549 = test: Growth inhibition of human BT549 cells at 10 uM after 48 hrs by sulforhodamine B assay; settings: BT-549, 48 h, read-out: GI; in short: as §1
HL-60(TB) = test: Growth inhibition of human HL-60(TB) cells at 10 uM after 48 hrs by sulforhodamine B assay; settings: HL-60, 48 h, read-out: GI
In short: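 NCI 60-panel primary one-dose screen. Cells are grown in RPMI 1640 with 5% FBS, plated by doubling time and pre-incubated 24 h at 37 °C, 5% CO2. They are exposed for 48 h to a single concentration. Settled suspension cells are fixed, then SRB-stained with absorbance at 515 nm. Output is percent growth of treated cells relative to untreated control, reported as a mean graph.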

HCT-116 = test: Cytotoxicity against human HCT116 cells after 48 hrs by sulforhodamine B assay; settings: HCT-116, 48 h
In short: (§2)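 NCI 60-panel screen. Cells were grown in RPMI 1640 with 5% FBS and L-glutamine and plated at 5000–40,000 cells/well according to doubling time. They were preincubated 24 h at 37 °C, 5% CO2, then exposed 48 h to five 10-fold dilutions. Adherent cells were fixed with cold TCA, final 10%; suspension cells were fixed after settling. Cells were stained with 0.4% SRB and read at 515 nm. Tz/C/Ti growth curves gave GI50, TGI and LC50.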

HOP-92 = test: Cytotoxicity against human HOP92 cells after 48 hrs by sulforhodamine B assay; settings: HOP-92, 48 h; in short: as §2
SK-MEL-28 = test: Cytotoxicity against human SK-MEL-28 cells after 48 hrs by sulforhodamine B assay; settings: SK-MEL-28, 48 h; in short: as §2
NCI-H226 = test: Growth inhibition of human NCI-H226 cells at 10 uM after 48 hrs by sulforhodamine B assay; settings: NCI-H226, 48 h, read-out: GI; in short: as §1
HCT-15 = test: Cytotoxicity against human HCT15 cells after 48 hrs by sulforhodamine B assay; settings: HCT-15, 48 h; in short: as §2
HCC 2998 [2] = test: Cytotoxicity against human HCC2998 cells after 48 hrs by sulforhodamine B assay; settings: HCC 2998, 48 h; in short: as §2
[3] = Cytotoxicity against human Hs 578T cells after 48 hrs by sulforhodamine B assay; in short: as §2
SK-MEL-2 = test: Growth inhibition of human SK-MEL-2 cells at 10 uM after 48 hrs by sulforhodamine B assay; settings: SK-MEL-2, 48 h, read-out: GI; in short: as §1
HOP-62 = test: Cytotoxicity against human HOP62 cells after 48 hrs by sulforhodamine B assay; settings: HOP-62, 48 h; in short: as §2
DU-145 = test: Growth inhibition of human DU145 cells at 10 uM after 48 hrs by sulforhodamine B assay; settings: DU-145, 48 h, read-out: GI; in short: as §1
PC-3 = test: Growth inhibition of human PC3 cells at 10 uM after 48 hrs by sulforhodamine B assay; settings: PC-3, 48 h, read-out: GI; in short: as §1
SK-MEL-5 [4] = test: Cytotoxicity against human SK-MEL-5 cells after 48 hrs by sulforhodamine B assay; settings: SK-MEL-5, 48 h; in short: as §2
HT-29 = test: Growth inhibition of human HT-29 cells at 10 uM after 48 hrs by sulforhodamine B assay; settings: HT-29, 48 h, read-out: GI; in short: as §1
786-0 = test: Cytotoxicity against human 786-0 cells after 48 hrs by sulforhodamine B assay; settings: 786-0, 48 h; in short: as §2
SNB-19 = test: Growth inhibition of human SNB19 cells at 10 uM after 48 hrs by sulforhodamine B assay; settings: SNB-19, 48 h, read-out: GI
In short: (§3)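 NCI-60 single-dose screen. Cells grown in RPMI 1640 with 5% FBS and L-glutamine, plated at 5000–40,000 cells/well by doubling time, and preincubated 24 h at 37 °C, 5% CO2. Compound stocks in DMSO, added at one concentration, then incubated 48 h. Adherent cells fixed with cold TCA (10% final), stained with 0.4% SRB, dye solubilized in 10 mM Tris base, A515 read. Reported as percent growth relative to untreated control.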

EKVX = test: Growth inhibition of human EKVX cells at 10 uM after 48 hrs by sulforhodamine B assay; settings: read-out: GI; in short: as §1
IGROV-1 [5] = test: Growth inhibition of human IGROV1 cells at 10 uM after 48 hrs by sulforhodamine B assay; settings: IGROV-1, 48 h, read-out: GI; in short: as §1
SF-268 = test: Cytotoxicity against human SF268 cells after 48 hrs by sulforhodamine B assay; settings: SF-268, 48 h; in short: as §2
IGROV-1 [6] = test: Cytotoxicity against human IGROV1 cells after 48 hrs by sulforhodamine B assay; settings: IGROV-1, 48 h; in short: as §2
MDA-MB-231 = test: Cytotoxicity against human MDA-MB-231 cells after 48 hrs by sulforhodamine B assay; settings: MDA-MB-231, 48 h; in short: as §2
SK-MEL-5 [7] = test: Growth inhibition of human SK-MEL-5 cells at 10 uM after 48 hrs by sulforhodamine B assay; settings: SK-MEL-5, 48 h, read-out: GI; in short: as §3
T47D = test: Growth inhibition of human T47D cells at 10 uM after 48 hrs by sulforhodamine B assay; settings: read-out: GI; in short: as §3
OVCAR-8 = test: Growth inhibition of human OVCAR8 cells at 10 uM after 48 hrs by sulforhodamine B assay; settings: OVCAR-8, 48 h, read-out: GI; in short: as §1
MDA-MB-468 = test: Cytotoxicity against human MDA-MB-468 cells after 48 hrs by sulforhodamine B assay; settings: MDA-MB-468, 48 h; in short: as §2
[8] = read-out: LC50 (the source's name)

O=C(CCc1nnc(-c2ccc(Cl)cc2Cl)o1)c1nc2ccccc2[nH]1
inhibition of growth at 10 µM (HCC 2998 [1]): 34.1% | inhibition of growth at 10 µM (BT-549): 43.6% | inhibition of growth at 10 µM (HL-60(TB)): 134% | GI50 (HCT-116): 3.33 µM | TGI (HCT-116): 13.5 µM | CC50 (HCT-116; [8]): 52.5 µM | GI50 (HOP-92): 1.77 µM | TGI (HOP-92): 15.8 µM | CC50 (HOP-92; [8]): 100 µM | GI50 (SK-MEL-28): 12.7 µM | TGI (SK-MEL-28): 42.7 µM | CC50 (SK-MEL-28; [8]): 100 µM | inhibition of growth at 10 µM (NCI-H226): 16.3% | GI50 (HCT-15): 5.13 µM | TGI (HCT-15): 48.6 µM | CC50 (HCT-15; [8]): 100 µM | GI50 (HCC 2998 [2]): 6.52 µM | TGI (HCC 2998 [2]): 32.3 µM | CC50 (HCC 2998 [2]; [8]): 100 µM | GI50 [3]: 9.71 µM | TGI [3]: 93.9 µM | CC50 [3, 8]: 100 µM | inhibition of growth at 10 µM (SK-MEL-2): 40.6% | GI50 (HOP-62): 7.67 µM | TGI (HOP-62): 41.3 µM | CC50 (HOP-62; [8]): 100 µM | inhibition of growth at 10 µM (DU-145): 17.8% | inhibition of growth at 10 µM (PC-3): 46.9% | GI50 (SK-MEL-5 [4]): 2.88 µM | TGI (SK-MEL-5 [4]): 14.9 µM | CC50 (SK-MEL-5 [4]; [8]): 64.6 µM | inhibition of growth at 10 µM (HT-29): 90.6% | GI50 (786-0): 10.7 µM | TGI (786-0): 45.5 µM | CC50 (786-0; [8]): 100 µM | inhibition of growth at 10 µM (SNB-19): 24.9% | inhibition of growth at 10 µM (EKVX): 39% | inhibition of growth at 10 µM (IGROV-1 [5]): 42.4% | GI50 (SF-268): 7.3 µM | TGI (SF-268): 46.6 µM | CC50 (SF-268; [8]): 100 µM | GI50 (IGROV-1 [6]): 5.26 µM | TGI (IGROV-1 [6]): 39.1 µM | CC50 (IGROV-1 [6]; [8]): 100 µM | GI50 (MDA-MB-231): 2.68 µM | TGI (MDA-MB-231): 42.6 µM | CC50 (MDA-MB-231; [8]): 100 µM | inhibition of growth at 10 µM (SK-MEL-5 [7]): 33% | inhibition of growth at 10 µM (T47D): 48% | inhibition of growth at 10 µM (OVCAR-8): 42.8% | GI50 (MDA-MB-468): 0.797 µM | TGI (MDA-MB-468): 12.2 µM | CC50 (MDA-MB-468; [8]): 100 µM
